Assay results: the M2OR odorant receptor database
Numbering of substitutions follows the chain as printed.

The compounds below were run on T1, OR7A5 M81I. Settings: stereoisomer not certain.
T1 sequence (whole entry): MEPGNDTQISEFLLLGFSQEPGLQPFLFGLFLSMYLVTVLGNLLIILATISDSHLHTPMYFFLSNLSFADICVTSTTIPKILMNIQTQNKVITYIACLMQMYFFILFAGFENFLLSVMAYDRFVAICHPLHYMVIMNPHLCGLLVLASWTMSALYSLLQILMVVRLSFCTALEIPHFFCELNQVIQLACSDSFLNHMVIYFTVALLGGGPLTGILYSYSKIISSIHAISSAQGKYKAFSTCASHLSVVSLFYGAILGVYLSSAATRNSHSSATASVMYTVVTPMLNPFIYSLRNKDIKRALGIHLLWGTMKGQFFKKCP
In short: (§1)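 Each receptor–molecule pair is labelled responsive or non-responsive (inactive) according to whether the original authors judged the measured signal statistically different from baseline. The data were taken from the main text and supplementary material of published papers and checked for typos and inconsistencies. Assay methods differed by source, with transient luciferase assays in mammalian cell lines being common.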
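Also: active if original authors judged signal statistically different from baseline.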

Odorant receptor agonist call, inactive:
CCCC(S)CCOC(C)=O (configuration not stated)
CCC1OC(=O)C(O)=C1C (configuration not stated)
CCCCCCC=CCCC=O
CC1=C(O)C(=O)C(C)O1 (configuration not stated)
CCC1OC(C)=C(O)C1=O (configuration not stated)
Cc1cnc(C)c(C)n1
CC1=C(O)C(=O)OC1C (configuration not stated)
CC1=NC(C)C(C)S1 (configuration not stated)

The compounds below were run against T2, OR7C1 (Homo sapiens) (UniProt O76099). Settings: stereoisomer not certain.
T2 sequence (whole entry): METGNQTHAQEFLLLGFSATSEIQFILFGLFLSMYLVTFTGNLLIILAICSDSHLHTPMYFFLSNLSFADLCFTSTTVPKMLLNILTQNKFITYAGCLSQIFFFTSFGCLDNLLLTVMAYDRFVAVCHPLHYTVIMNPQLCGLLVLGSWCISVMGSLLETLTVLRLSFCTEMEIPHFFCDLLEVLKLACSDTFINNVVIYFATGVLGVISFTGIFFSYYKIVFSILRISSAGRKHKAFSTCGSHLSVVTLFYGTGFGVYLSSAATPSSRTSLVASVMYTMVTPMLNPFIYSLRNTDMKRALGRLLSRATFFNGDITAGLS
In short: as §1

Odorant receptor agonist call, inactive:
CCCC(S)CCOC(C)=O (configuration not stated)
CCCCCC(S)C(C)CO (configuration not stated)
CC(CO)CS (configuration not stated)
CCCCCC(=O)C(C)C(C)=O (configuration not stated)
CC(=O)c1c(C)c([N+](=O)[O-])c(C(C)(C)C)c([N+](=O)[O-])c1C
CCC1OC(=O)C(O)=C1C (configuration not stated)
CCCCCCC=CCCC=O
CC1=C(O)C(=O)C(C)O1 (configuration not stated)
CCC1OC(C)=C(O)C1=O (configuration not stated)
CCC(S)C(C)CO (configuration not stated)
CC1CCCCCCCCCCCCC(=O)C1 (configuration not stated)
CCCCC(S)C(C)CO (configuration not stated)
Cc1cnc(C)c(C)n1
CC1=C(O)C(=O)OC1C (configuration not stated)
CC1=NC(C)C(C)S1 (configuration not stated)

The compounds below were run on T3, OR7C1 V126I E171K. Settings: stereoisomer not certain.
T3 sequence (whole entry): T2 sequence (whole entry) with V126I, E171K
In short: as §1

Odorant receptor agonist call, inactive:
CCCC(S)CCOC(C)=O (configuration not stated)
CCC1OC(=O)C(O)=C1C (configuration not stated)
CCCCCCC=CCCC=O
CC1=C(O)C(=O)C(C)O1 (configuration not stated)
CCC1OC(C)=C(O)C1=O (configuration not stated)
Cc1cnc(C)c(C)n1
CC1=C(O)C(=O)OC1C (configuration not stated)
CC1=NC(C)C(C)S1 (configuration not stated)

These compounds were tested against T4, OR7C2 (Homo sapiens) (UniProt O60412). Settings: stereoisomer not certain.
T4 sequence (whole entry): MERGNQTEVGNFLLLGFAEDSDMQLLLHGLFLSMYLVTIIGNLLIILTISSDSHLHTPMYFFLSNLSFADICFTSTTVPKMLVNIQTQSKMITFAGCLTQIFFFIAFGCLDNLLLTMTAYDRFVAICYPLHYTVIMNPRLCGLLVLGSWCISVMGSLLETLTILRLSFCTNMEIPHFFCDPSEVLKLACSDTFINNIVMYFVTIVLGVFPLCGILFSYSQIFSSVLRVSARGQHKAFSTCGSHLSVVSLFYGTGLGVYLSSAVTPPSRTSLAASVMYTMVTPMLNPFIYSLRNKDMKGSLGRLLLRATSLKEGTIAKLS
In short: as §1

Odorant receptor agonist call, inactive:
CCCC(S)CCOC(C)=O (configuration not stated)
CCCCCC(S)C(C)CO (configuration not stated)
CC(CO)CS (configuration not stated)
CCCCCC(=O)C(C)C(C)=O (configuration not stated)
CC(=O)c1c(C)c([N+](=O)[O-])c(C(C)(C)C)c([N+](=O)[O-])c1C
CCC1OC(=O)C(O)=C1C (configuration not stated)
CCCCCCC=CCCC=O
CC1=C(O)C(=O)C(C)O1 (configuration not stated)
CCC1OC(C)=C(O)C1=O (configuration not stated)
CCC(S)C(C)CO (configuration not stated)
CC1CCCCCCCCCCCCC(=O)C1 (configuration not stated)
CCCCC(S)C(C)CO (configuration not stated)
Cc1cnc(C)c(C)n1
CC1=C(O)C(=O)OC1C (configuration not stated)
CC1=NC(C)C(C)S1 (configuration not stated)

The compounds below were run against T5, OR7D2 (Homo sapiens) (UniProt Q96RA2). Settings: stereoisomer not certain.
T5 sequence (whole entry): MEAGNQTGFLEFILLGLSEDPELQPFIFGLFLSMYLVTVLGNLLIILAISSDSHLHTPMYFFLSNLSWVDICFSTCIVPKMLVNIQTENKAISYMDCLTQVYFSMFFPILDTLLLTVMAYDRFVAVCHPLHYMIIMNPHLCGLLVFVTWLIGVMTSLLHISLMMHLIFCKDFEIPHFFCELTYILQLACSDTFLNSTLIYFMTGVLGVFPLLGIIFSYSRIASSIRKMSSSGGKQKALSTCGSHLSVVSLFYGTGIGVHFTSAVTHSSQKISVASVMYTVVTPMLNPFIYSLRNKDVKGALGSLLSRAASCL
In short: as §1

Odorant receptor agonist call, inactive:
CCCC(S)CCOC(C)=O (configuration not stated)
CCCCCC(S)C(C)CO (configuration not stated)
CC(CO)CS (configuration not stated)
CCCCCC(=O)C(C)C(C)=O (configuration not stated)
CC(=O)c1c(C)c([N+](=O)[O-])c(C(C)(C)C)c([N+](=O)[O-])c1C
CCC1OC(=O)C(O)=C1C (configuration not stated)
CCCCCCC=CCCC=O
CC1=C(O)C(=O)C(C)O1 (configuration not stated)
CCC1OC(C)=C(O)C1=O (configuration not stated)
CCC(S)C(C)CO (configuration not stated)
CC1CCCCCCCCCCCCC(=O)C1 (configuration not stated)
CCCCC(S)C(C)CO (configuration not stated)
Cc1cnc(C)c(C)n1
CC1=C(O)C(=O)OC1C (configuration not stated)
CC1=NC(C)C(C)S1 (configuration not stated)

Each compound was assayed against T6, OR7D4 (Homo sapiens) (UniProt Q8NG98). Settings: stereoisomer not certain.
T6 sequence (whole entry): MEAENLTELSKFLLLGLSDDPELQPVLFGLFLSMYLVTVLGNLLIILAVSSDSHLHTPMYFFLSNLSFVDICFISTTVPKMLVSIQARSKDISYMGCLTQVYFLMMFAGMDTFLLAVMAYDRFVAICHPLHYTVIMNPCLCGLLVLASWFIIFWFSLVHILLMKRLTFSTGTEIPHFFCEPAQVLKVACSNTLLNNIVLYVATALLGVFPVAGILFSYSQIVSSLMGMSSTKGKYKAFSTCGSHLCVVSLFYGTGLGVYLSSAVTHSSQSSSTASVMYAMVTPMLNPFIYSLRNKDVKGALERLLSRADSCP
In short: as §1

Odorant receptor agonist call, inactive:
CCCC(S)CCOC(C)=O (configuration not stated)
CCCCCC(S)C(C)CO (configuration not stated)
CC(CO)CS (configuration not stated)
CCCCCC(=O)C(C)C(C)=O (configuration not stated)
CC(=O)c1c(C)c([N+](=O)[O-])c(C(C)(C)C)c([N+](=O)[O-])c1C
CCC1OC(=O)C(O)=C1C (configuration not stated)
CCCCCCC=CCCC=O
CC1=C(O)C(=O)C(C)O1 (configuration not stated)
CCC1OC(C)=C(O)C1=O (configuration not stated)
CCC(S)C(C)CO (configuration not stated)
CC1CCCCCCCCCCCCC(=O)C1 (configuration not stated)
CCCCC(S)C(C)CO (configuration not stated)
Cc1cnc(C)c(C)n1
CC1=C(O)C(=O)OC1C (configuration not stated)
CC1=NC(C)C(C)S1 (configuration not stated)

The compounds below were run on T7, OR7D4 R88W. Settings: stereoisomer not certain.
T7 sequence (whole entry): T6 sequence (whole entry) with R88W
In short: as §1

Odorant receptor agonist call, inactive:
CCCC(S)CCOC(C)=O (configuration not stated)
CCC1OC(=O)C(O)=C1C (configuration not stated)
CCCCCCC=CCCC=O
CC1=C(O)C(=O)C(C)O1 (configuration not stated)
CCC1OC(C)=C(O)C1=O (configuration not stated)
Cc1cnc(C)c(C)n1
CC1=C(O)C(=O)OC1C (configuration not stated)
CC1=NC(C)C(C)S1 (configuration not stated)

What follows are compounds tested on T8, OR7D4. Settings: stereoisomer not certain.
T8 sequence (whole entry): T6 sequence (whole entry) with R88W, T133M
In short: as §1

Odorant receptor agonist call, inactive:
CCCC(S)CCOC(C)=O (configuration not stated)
CCC1OC(=O)C(O)=C1C (configuration not stated)
CCCCCCC=CCCC=O
CC1=C(O)C(=O)C(C)O1 (configuration not stated)
CCC1OC(C)=C(O)C1=O (configuration not stated)
Cc1cnc(C)c(C)n1
CC1=C(O)C(=O)OC1C (configuration not stated)
CC1=NC(C)C(C)S1 (configuration not stated)

What follows are compounds tested against T9, OR7E24 (Homo sapiens) (UniProt Q6IFN5). Settings: stereoisomer not certain.
T9 sequence (whole entry): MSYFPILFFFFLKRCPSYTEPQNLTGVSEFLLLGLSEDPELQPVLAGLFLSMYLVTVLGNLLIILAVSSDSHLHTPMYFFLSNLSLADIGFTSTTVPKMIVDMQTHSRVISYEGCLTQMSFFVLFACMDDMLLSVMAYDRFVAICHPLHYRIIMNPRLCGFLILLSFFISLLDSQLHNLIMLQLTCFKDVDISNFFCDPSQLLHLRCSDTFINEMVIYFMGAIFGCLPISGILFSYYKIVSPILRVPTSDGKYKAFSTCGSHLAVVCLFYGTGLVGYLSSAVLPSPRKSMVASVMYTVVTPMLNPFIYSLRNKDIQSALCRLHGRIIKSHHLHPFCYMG
In short: as §1

Odorant receptor agonist call, inactive:
CCCC(S)CCOC(C)=O (configuration not stated)
CCCCCC(S)C(C)CO (configuration not stated)
CC(CO)CS (configuration not stated)
CCCCCC(=O)C(C)C(C)=O (configuration not stated)
CC(=O)c1c(C)c([N+](=O)[O-])c(C(C)(C)C)c([N+](=O)[O-])c1C
CCC1OC(=O)C(O)=C1C (configuration not stated)
CCCCCCC=CCCC=O
CC1=C(O)C(=O)C(C)O1 (configuration not stated)
CCC1OC(C)=C(O)C1=O (configuration not stated)
CCC(S)C(C)CO (configuration not stated)
CC1CCCCCCCCCCCCC(=O)C1 (configuration not stated)
CCCCC(S)C(C)CO (configuration not stated)
Cc1cnc(C)c(C)n1
CC1=C(O)C(=O)OC1C (configuration not stated)
CC1=NC(C)C(C)S1 (configuration not stated)
